Data from ChEMBL document CHEMBL1132458, “Potent and selective inhibition of varicella-zoster virus (VZV) by nucleoside analogues with an unusual bicyclic base” (J Med Chem, 1999).

Tests used:
HEL [1] = experiment: Compound was evaluated for the cytotoxicity against HEL cells; assay type: functional; details: Homo sapiens
Human alphaherpesvirus 3 [2] = experiment: Compound was evaluated for the inhibition of VZV (TK-) thymidine kinase-deficient strain 07; assay type: functional, organism-based
How it was run: (§1)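 Confluent human embryonic lung (HEL) fibroblasts were infected with 20 PFU per well of virus for 1–2 h, and then residual virus was removed. Cells were then kept in MEM with 2% inactivated FCS, 1% L-glutamine and 0.3% sodium bicarbonate, plus serial compound concentrations. Plaques were scored after 5 days. EC50 is the concentration cutting plaque formation by 50% versus untreated control.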

Human alphaherpesvirus 3 [3] = experiment: Compound was evaluated for the inhibition of VZV (TK-) thymidine kinase-deficient strain YS-R; assay type: functional, organism-based; how it was run: as §1
Human alphaherpesvirus 3 [4] = experiment: Compound was evaluated for the inhibition of VZV strains of OKA; assay type: functional, organism-based
Human alphaherpesvirus 3 [5] = experiment: Compound was evaluated for the inhibition of VZV strains of YS; assay type: functional, organism-based
HEL [6] = experiment: Compound was evaluated for the cytotoxicity against HEL cells; details: Homo sapiens
Human alphaherpesvirus 3 [7] = experiment: Compound was evaluated for the inhibition of VZV (TK-) thymidine kinases Strain YS-R; assay type: functional, organism-based
Human alphaherpesvirus 3 [8] = experiment: Compound was evaluated for the inhibition of VZV (TK-) thymidine kinases Strain 07; assay type: functional, organism-based

Compound	EC50 (Human alphaherpesvirus 3 [2])	EC50 (Human alphaherpesvirus 3 [3])	EC50 (Human alphaherpesvirus 3 [4])	EC50 (Human alphaherpesvirus 3 [5])	EC50 (Human alphaherpesvirus 3 [7])	EC50 (Human alphaherpesvirus 3 [8])	MCC (HEL [1])	IC50 (HEL [6])
CCCCCc1cc2cn([C@H]3C[C@H](O)[C@@H](CO)O3)c(=O)nc2o1	> 50 µM	> 50 µM	3 µM	4.6 µM			> 50 µM	> 50 µM
CCCCCCc1cc2cn([C@H]3C[C@H](O)[C@@H](CO)O3)c(=O)nc2o1	> 50 µM	> 50 µM	1.3 µM	2.8 µM			200 µM	> 200 µM
CCCCCCCCCCc1cc2cn([C@H]3C[C@H](O)[C@@H](CO)O3)c(=O)nc2o1			0.015 µM	0.008 µM	> 50 µM	> 50 µM	> 50 µM	> 50 µM
Nc1nc2c(ncn2COCCO)c(=O)[nH]1 [ACYCLOVIR]							> 200 µM	> 200 µM
CCCCCCCCCCCCc1cc2cn([C@H]3C[C@H](O)[C@@H](CO)O3)c(=O)nc2o1			1.3 µM	1.1 µM	> 20 µM	> 50 µM	50 µM	> 200 µM
O=c1[nH]c(=O)n([C@H]2C[C@H](O)[C@@H](CO)O2)cc1/C=C/Br [BRIVUDINE]			0.003 µM	0.006 µM	> 300 µM	144 µM	> 150 µM	> 400 µM
CCCCCCCCc1cc2cn([C@H]3C[C@H](O)[C@@H](CO)O3)c(=O)nc2o1			0.008 µM	0.024 µM	> 50 µM	> 50 µM	> 50 µM	> 50 µM

Continued by falling EC50 (Human alphaherpesvirus 3 [4]), values first:

EC50 (Human alphaherpesvirus 3 [2])	EC50 (Human alphaherpesvirus 3 [3])	EC50 (Human alphaherpesvirus 3 [4])	EC50 (Human alphaherpesvirus 3 [5])	EC50 (Human alphaherpesvirus 3 [7])	EC50 (Human alphaherpesvirus 3 [8])	Compound	MCC (HEL [1])	IC50 (HEL [6])
		0.5 µM	0.5 µM	> 50 µM	> 50 µM	CCCCCCCCCCCc1cc2cn([C@H]3C[C@H](O)[C@@H](CO)O3)c(=O)nc2o1	200 µM	> 200 µM
		0.17 µM	0.39 µM	> 50 µM	> 50 µM	CCCCCCCc1cc2cn([C@H]3C[C@H](O)[C@@H](CO)O3)c(=O)nc2o1	> 50 µM	> 50 µM
		0.02 µM	0.02 µM	> 200 µM	> 200 µM	CCCCCCCCCc1cc2cn([C@H]3C[C@H](O)[C@@H](CO)O3)c(=O)nc2o1	> 200 µM	> 200 µM
